Source: ChEMBL document CHEMBL3286131, “Design, synthesis and systematic evaluation of cytotoxic 3-heteroarylisoquinolinamines as topoisomerases inhibitors” (Eur J Med Chem, 2014)
Values joined by “and” are separate entries in the source; they are usually repeats but may differ in a detail not shown here. Identical values can stand only once.

What was measured:
[1] = biological target: DNA topoisomerase 2-alpha (Homo sapiens) (UniProt P11388); test: Inhibition of human DNA topoisomerase-2a-mediated relaxation of supercoiled DNA pBR322 at 100 uM after 4 hrs using ethidium bromide staining by agarose gel electrophoresis analysis
DNA topoisomerase 2-alpha (Homo sapiens), sequence (P11388 whole entry): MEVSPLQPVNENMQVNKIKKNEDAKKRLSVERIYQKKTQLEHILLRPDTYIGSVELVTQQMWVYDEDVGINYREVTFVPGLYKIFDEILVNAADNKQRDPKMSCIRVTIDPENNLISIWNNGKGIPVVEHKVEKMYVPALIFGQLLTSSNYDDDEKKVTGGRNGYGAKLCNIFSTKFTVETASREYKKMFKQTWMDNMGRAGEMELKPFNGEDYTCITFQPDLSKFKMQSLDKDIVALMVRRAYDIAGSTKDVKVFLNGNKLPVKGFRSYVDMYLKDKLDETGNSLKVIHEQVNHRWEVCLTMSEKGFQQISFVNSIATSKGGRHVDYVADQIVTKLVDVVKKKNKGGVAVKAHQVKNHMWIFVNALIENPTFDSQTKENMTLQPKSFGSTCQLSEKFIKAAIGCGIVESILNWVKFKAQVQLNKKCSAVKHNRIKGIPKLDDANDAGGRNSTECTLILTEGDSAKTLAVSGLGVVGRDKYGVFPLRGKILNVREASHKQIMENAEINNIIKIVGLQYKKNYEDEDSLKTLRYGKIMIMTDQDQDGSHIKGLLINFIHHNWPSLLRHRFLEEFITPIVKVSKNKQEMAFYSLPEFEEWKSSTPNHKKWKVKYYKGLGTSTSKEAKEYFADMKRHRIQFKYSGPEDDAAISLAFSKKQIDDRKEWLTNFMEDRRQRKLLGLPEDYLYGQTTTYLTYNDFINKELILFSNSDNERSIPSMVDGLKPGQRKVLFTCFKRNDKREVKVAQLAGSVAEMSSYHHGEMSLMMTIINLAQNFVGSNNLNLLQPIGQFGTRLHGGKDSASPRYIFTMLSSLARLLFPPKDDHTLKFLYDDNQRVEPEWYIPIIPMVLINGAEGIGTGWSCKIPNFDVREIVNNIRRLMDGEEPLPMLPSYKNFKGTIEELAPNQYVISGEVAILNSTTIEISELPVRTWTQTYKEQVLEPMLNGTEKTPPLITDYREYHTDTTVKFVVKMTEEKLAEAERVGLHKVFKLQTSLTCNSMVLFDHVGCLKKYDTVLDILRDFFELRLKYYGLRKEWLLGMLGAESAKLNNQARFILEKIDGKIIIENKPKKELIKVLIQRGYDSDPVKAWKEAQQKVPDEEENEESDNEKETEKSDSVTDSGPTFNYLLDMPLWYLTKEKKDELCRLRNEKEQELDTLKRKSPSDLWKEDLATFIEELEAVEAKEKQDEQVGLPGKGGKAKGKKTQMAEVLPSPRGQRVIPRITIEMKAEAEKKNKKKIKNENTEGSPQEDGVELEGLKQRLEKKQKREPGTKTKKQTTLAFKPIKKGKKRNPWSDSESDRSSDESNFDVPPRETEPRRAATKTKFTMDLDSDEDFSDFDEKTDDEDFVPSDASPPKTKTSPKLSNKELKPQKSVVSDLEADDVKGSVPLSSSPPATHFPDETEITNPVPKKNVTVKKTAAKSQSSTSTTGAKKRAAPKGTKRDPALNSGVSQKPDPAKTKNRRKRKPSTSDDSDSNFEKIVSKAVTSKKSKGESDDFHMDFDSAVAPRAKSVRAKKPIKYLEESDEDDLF
Summary of the method: (§1)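 Supercoiled pBR322 (200 ng) incubated with human topo IIα (1 unit) ± compound for 30 min at 30 °C. Buffer: 10 mM Tris-HCl pH 7.9, 50 mM NaCl, 50 mM KCl, 5 mM MgCl2, 1 mM EDTA, 1 mM ATP, BSA. Stopped with EDTA. 1% agarose gel run at 25 V for 4 h in TAE, ethidium bromide stain, supercoiled DNA quantified by UV imaging.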

[2] = biological target: T1, DNA topoisomerase 1 (Homo sapiens) (UniProt P11387); test: Inhibition of recombinant human DNA topoisomerase-1-mediated relaxation of supercoiled DNA pBR322 at 20 uM after 7 hrs using ethidium bromide staining by agarose gel electrophoresis analysis
T1 sequence (whole entry): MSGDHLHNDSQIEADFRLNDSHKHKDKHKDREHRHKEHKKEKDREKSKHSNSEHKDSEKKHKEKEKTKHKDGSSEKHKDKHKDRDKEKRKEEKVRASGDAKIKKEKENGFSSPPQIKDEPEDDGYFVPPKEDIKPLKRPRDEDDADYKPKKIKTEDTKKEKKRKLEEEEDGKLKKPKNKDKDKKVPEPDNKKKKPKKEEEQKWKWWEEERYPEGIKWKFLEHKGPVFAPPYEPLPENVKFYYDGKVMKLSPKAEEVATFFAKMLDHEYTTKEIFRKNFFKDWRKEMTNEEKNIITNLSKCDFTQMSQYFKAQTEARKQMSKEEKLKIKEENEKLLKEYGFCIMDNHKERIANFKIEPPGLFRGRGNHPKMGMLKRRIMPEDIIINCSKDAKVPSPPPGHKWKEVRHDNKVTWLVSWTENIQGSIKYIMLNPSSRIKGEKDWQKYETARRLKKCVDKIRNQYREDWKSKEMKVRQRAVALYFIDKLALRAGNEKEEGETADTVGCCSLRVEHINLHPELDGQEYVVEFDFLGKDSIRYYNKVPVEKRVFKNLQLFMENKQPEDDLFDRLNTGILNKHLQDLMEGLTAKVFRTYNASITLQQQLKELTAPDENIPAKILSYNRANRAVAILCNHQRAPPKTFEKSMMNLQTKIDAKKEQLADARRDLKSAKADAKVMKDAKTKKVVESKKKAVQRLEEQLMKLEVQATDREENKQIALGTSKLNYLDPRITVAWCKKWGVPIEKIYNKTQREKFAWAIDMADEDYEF
Summary of the method: (§2)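 pBR322 (100 ng) incubated with recombinant human topo I (0.4 units) ± compound for 30 min at 37 °C. Buffer: 10 mM Tris-HCl pH 7.9, 150 mM NaCl, 0.1% BSA, 1 mM spermidine, 5% glycerol. Quenched with sarcosyl stop solution. 1% agarose gel run at 15 V for 7 h in TAE, ethidium bromide stain, supercoiled DNA quantified under UV.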

[3] = biological target: T1, DNA topoisomerase 1 (Homo sapiens); test: Inhibition of recombinant human DNA topoisomerase-1-mediated relaxation of supercoiled DNA pBR322 at 100 uM after 7 hrs using ethidium bromide staining by agarose gel electrophoresis analysis; summary of the method: as §2
HeLa [4] = test: Cell cycle arrest in human HeLa cells assessed as accumulation at G0/G1 phase phase at 50 uM after 24 hrs using […] by flow cytometry analysis relative to control; assay type: functional
Summary of the method: (§3)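 HeLa cells exposed to graded compound concentrations for 24 h, harvested by centrifugation, PBS-washed twice, fixed overnight on ice in 70% ethanol. Stained with 10 μg/mL propidium iodide plus 0.5 mg/mL RNase and 0.1% Triton X-100 in PBS, 30 min at 37 °C in the dark. Flow cytometry gates: sub-G0/G1, G0/G1, S, G2/M.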

HeLa [5] = test: Cell cycle arrest in human HeLa cells assessed as accumulation at G0/G1 phase phase at 25 uM after 24 hrs using […] by flow cytometry analysis relative to control; assay type: functional; summary of the method: as §3
[6] = Cytotoxicity against human HCT15 cells after 2 days; assay type: functional, cell-based, HCT-15
Summary of the method: (§4)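 Cells seeded at 2-4 × 10^4 per well in medium with 10% FBS and incubated overnight at 37 °C, 5% CO2. Graded compound concentrations added on day 2. CCK-8 reagent added on day 4 for a further 4 h, absorbance read at 450 nm. IC50 from a four-parameter logistic fit; mean ± S.D. of three experiments run in triplicate.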

HeLa [7] = test: Cell cycle arrest in human HeLa cells assessed as accumulation at G2/M phase phase at 25 uM after 24 hrs using […] by flow cytometry analysis relative to control; assay type: functional; summary of the method: as §3
HeLa [8] = test: Cell cycle arrest in human HeLa cells assessed as accumulation at sub-G0/G1 phase at 50 uM after 24 hrs using […] by flow cytometry analysis relative to control; assay type: functional; summary of the method: as §3
T47D = test: Cytotoxicity against human T47D cells after 2 days; assay type: functional, cell-based; summary of the method: as §4
HeLa [9] = test: Cell cycle arrest in human HeLa cells assessed as accumulation at G2/M phase phase at 50 uM after 24 hrs using […] by flow cytometry analysis relative to control; assay type: functional; summary of the method: as §3
[10] = Cytotoxicity against human MCF10A cells after 2 days; assay type: cell-based, MCF-10A; summary of the method: as §4
HeLa [11] = test: Cell cycle arrest in human HeLa cells assessed as accumulation at S phase phase at 50 uM after 24 hrs using […] by flow cytometry analysis relative to control; assay type: functional; summary of the method: as §3
HeLa [12] = test: Cell cycle arrest in human HeLa cells assessed as accumulation at S phase phase at 25 uM after 24 hrs using […] by flow cytometry analysis relative to control; assay type: functional; summary of the method: as §3
HeLa [13] = test: Cell cycle arrest in human HeLa cells assessed as accumulation at G0/G1 phase phase at 5 uM after 24 hrs using ethidium bromide staining by flow cytometry analysis relative to control; assay type: functional; settings: in the assay text read “propidium iodide staining” for “ethidium bromide staining”; summary of the method: as §3
HeLa [14] = test: Cell cycle arrest in human HeLa cells assessed as accumulation at S phase phase at 5 uM after 24 hrs using ethidium bromide staining by flow cytometry analysis relative to control; assay type: functional; settings: in the assay text read “propidium iodide staining” for “ethidium bromide staining”; summary of the method: as §3
HeLa [15] = test: Cell cycle arrest in human HeLa cells assessed as accumulation at G2/M phase phase at 5 uM after 24 hrs using ethidium bromide staining by flow cytometry analysis relative to control; assay type: functional; settings: in the assay text read “propidium iodide staining” for “ethidium bromide staining”; summary of the method: as §3
HeLa [16] = test: Cell cycle arrest in human HeLa cells assessed as accumulation at sub-G0/G1 phase at 10 uM after 24 hrs using ethidium bromide staining by flow cytometry analysis relative to control; assay type: functional; settings: in the assay text read “propidium iodide staining” for “ethidium bromide staining”; summary of the method: as §3
HeLa [17] = test: Cell cycle arrest in human HeLa cells assessed as accumulation at G0/G1 phase phase at 10 uM after 24 hrs using ethidium bromide staining by flow cytometry analysis relative to control; assay type: functional; settings: in the assay text read “propidium iodide staining” for “ethidium bromide staining”; summary of the method: as §3
HeLa [18] = test: Cell cycle arrest in human HeLa cells assessed as accumulation at sub-G0/G1 phase at 25 uM after 24 hrs using […] by flow cytometry analysis relative to control; assay type: functional; summary of the method: as §3
DU-145 = test: Cytotoxicity against human DU145 cells after 2 days; assay type: functional, cell-based; summary of the method: as §4
HeLa [19] = test: Cell cycle arrest in human HeLa cells assessed as accumulation at S phase phase at 10 uM after 24 hrs using ethidium bromide staining by flow cytometry analysis relative to control; assay type: functional; settings: in the assay text read “propidium iodide staining” for “ethidium bromide staining”; summary of the method: as §3
HeLa [20] = test: Cell cycle arrest in human HeLa cells assessed as accumulation at G2/M phase phase at 10 uM after 24 hrs using ethidium bromide staining by flow cytometry analysis relative to control; assay type: functional; settings: in the assay text read “propidium iodide staining” for “ethidium bromide staining”; summary of the method: as §3
[21] = biological target: DNA topoisomerase 2-alpha (Homo sapiens) (UniProt P11388); test: Inhibition of human DNA topoisomerase-2a-mediated relaxation of supercoiled DNA pBR322 at 20 uM after 4 hrs using ethidium bromide staining by agarose gel electrophoresis analysis; summary of the method: as §1

SMILES	inhibition [1]	inhibition [2]	inhibition [3]	Activity (HeLa [4]) [%]	Activity (HeLa [5]) [%]	Activity (HeLa [7]) [%]	Activity (HeLa [8]) [%]	IC50 (T47D; t47d) [µM]	Activity (HeLa [9]) [%]	IC50 ([10]; mcf-10a) [µM]	Activity (HeLa [11]) [%]	Activity (HeLa [12]) [%]	Activity (HeLa [13]) [%]	Activity (HeLa [14]) [%]	Activity (HeLa [15]) [%]	Activity (HeLa [16]) [%]	Activity (HeLa [17]) [%]	Activity (HeLa [18]) [%]	Activity (HeLa [19]) [%]	Activity (HeLa [20]) [%]	other results
CCN1CCN(c2nc(-c3cccs3)cc3ccc(C)cc23)CC1	0%	6.5%																			
Cc1ccc2cc(-c3cccs3)nc(N3CCCCC3)c2c1	3.6% and 13.7%	0%	77.5% and 89.6%																		
Cl.c1csc(-c2cc3ccccc3c(N3CCNCC3)n2)c1				0.18	7.25	1.23	99.58	4.51	0.02	18.1	0.04	1.85	60.31	12.7	16.24	3.57	67.99	85.1	7.13	15.05	IC50 ([6]; hct-15): 5.45 µM; IC50 (DU-145; du-145): 8.25 µM
Cc1ccc2cc(-c3cccs3)nc(N3CCOCC3)c2c1	0% and 5.1%	1.1% and 3.7%	71.9% and 77.9%																		
CCN1CCN(c2nc(-c3cccs3)cc3cc(C)ccc23)CC1				2.37	63.92	13.75	96.49	8.45	0.22	33.9	0.47	13.57	65.61	9.77	17.4	2.63	58.48	3.17	13.41	18.01	IC50 ([6]; Homo sapiens, HCT-15, 48 h): 2.41 µM; IC50 (DU-145; Homo sapiens, DU-145, 48 h): 17.2 µM
CCN1CCN(c2nc(-c3cccs3)cc3ccccc23)CC1.Cl				31.74	54.43	15.75	54.68	8.08	3.46	23.8	6.9	18.42	68.51	9.99	15.9	2.59	57.14	2.67	12.88	20	IC50 ([6]; hct-15): 9.29 µM; IC50 (DU-145; Homo sapiens, DU-145, 48 h): 46.6 µM
c1csc(-c2cc3ccccc3c(N3CCNCC3)n2)c1				4.52	67.7	14.88	90.21	9.53	0.72	44.1	1.16	8.71	59.83	13.11	16.28	1.85	61.34	1.77	12.03	16.57	IC50 ([6]; hct-15): 1.25 µM; IC50 (DU-145; du-145): 17.6 µM
c1csc(-c2cc3ccccc3c(N3CCOCC3)n2)c1			0%																		inhibition [21]: 0%
Cc1ccc2cc(-c3cccs3)nc(N3CCN(C)CC3)c2c1	0%	0%	29.6% and 35.9%																		
Nc1nc(-c2cccs2)cc2ccccc12				5.04	11.6	47.68	13.66	7.93	59.85		9.56	11.29	44.93	9.04	28.48	17.43	21.33	18.03	8.2	41.79	IC50 ([6]; hct-15): 1.2 µM; IC50 ([10]; Homo sapiens, MCF-10A, 48 h): > 50 µM; IC50 (DU-145; Homo sapiens, DU-145, 48 h): > 50 µM
Cc1ccc2cc(-c3cccs3)nc(N3CCNCC3)c2c1	22.1%	0%	10.7%	6.92	49.19	18.81	90.48		1.35		1.26	4.72	65.59	11.32	14.91	5.76	68.71	26.67	10.13	14.5	IC50 ([6]; Homo sapiens, HCT-15, 48 h): 1.29 µM; IC50 (T47D; Homo sapiens, T47D, 48 h): 1.14 µM; IC50 ([10]; Homo sapiens, MCF-10A, 48 h): 5.54 µM; IC50 (DU-145; Homo sapiens, DU-145, 48 h): 4.15 µM
Cc1ccc2c(N3CCOCC3)nc(-c3cccs3)cc2c1			0%																		inhibition [21]: 1.7%
Cc1ccc2c(N3CCNCC3)nc(-c3cccs3)cc2c1.Cl				0.57	1.64	0.27	98.87		0	8.18	0.17	0.67	59.04	13.49	12.75	86.88	6.13	96.03	1.6	0.58	IC50 ([6]; Homo sapiens, HCT-15, 48 h): 0.94 µM; IC50 (T47D; Homo sapiens, T47D, 48 h): 7.57 µM; IC50 (DU-145; du-145): 11.7 µM
CCN1CCN(c2nc(-c3cccs3)cc3ccccc23)CC1				71.23	55.62	19.68	3.97	17.4	11.7	49	7.96	13.4	65.03	10.47	14.89	2.08	66.35	3.77	9.46	17.28	IC50 ([6]; Homo sapiens, HCT-15, 48 h): 7.42 µM; IC50 (DU-145; du-145): > 50 µM
